The source of these data is BindingDB's records for doi:10.1021/jm00189a004 (1979).

This assay has as its target Indolethylamine N-methyltransferase (Oryctolagus cuniculus, UniProt O97972). Nature of the assay: Inhibition of New Zealand white rabbit lung INMT using N-methyltryptamine as substrate after 60 to 90 mins by liquid scintillation counting in presence of S-methyl-[14C]adenosylmethionine. The method in brief:
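Enzyme from male rabbit lung: homogenate in 0.15 M KCl with 10^-4 M DTT and EDTA, 50 000 g supernatant, 40-60% ammonium sulfate fraction dialysed (some runs further Sephadex G-150 purified). Incubation in potassium phosphate pH 7.9 with N-methyltryptamine and S-[methyl-14C]adenosylmethionine, test compound in water or 5% DMSO, 37 °C. Stopped with borate pH 10; 14C-DMT extracted into isoamyl alcohol.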

The structures appear in SMILES notation.

Sequence of Indolethylamine N-methyltransferase (O97972 whole entry): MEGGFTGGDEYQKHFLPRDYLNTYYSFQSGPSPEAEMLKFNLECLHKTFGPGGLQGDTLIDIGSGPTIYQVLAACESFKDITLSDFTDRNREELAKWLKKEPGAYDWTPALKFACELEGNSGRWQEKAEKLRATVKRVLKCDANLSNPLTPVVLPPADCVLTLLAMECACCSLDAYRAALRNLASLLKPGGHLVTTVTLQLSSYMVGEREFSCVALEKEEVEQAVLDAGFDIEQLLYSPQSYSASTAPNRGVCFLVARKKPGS

On to `C1CN=C2CCCN2C1`, for which the IC50 was found to be 38.7 µM.

The IC50 is the midpoint of a concentration-inhibition curve.
